≈ marks a conversion by molar mass, not a printed value. Calls of active or inactive are those of the source. The rule behind the calls is not given here.
How the values were obtained:
Bacillus subtilis [1] = assay: Antibacterial activity against Bacillus subtilis at 50 ug/ml incubated for 24 hrs by agar well diffusion method; format: functional; conditions: for zone of inhibition at 50 µg/mL: read-out: DIZ
Procedure, shortened: (§1)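 Bacteria grown in nutrient broth at 37 °C for 24 h, then subcultured at room temperature. Compounds dissolved in DMSO at 5 mg mL⁻¹ and 5–20 µL added to 6 mm wells, giving 25, 50, 75, 100 µg per well. Gentamicin was the positive control and DMSO the negative control. Plates held at 37 °C for 24 h, then inhibition zone diameter (mm) measured. Values are means of three determinations.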

Escherichia coli [2] = assay: Antibacterial activity against Escherichia coli at 75 ug/ml incubated for 24 hrs by agar well diffusion method; format: functional; conditions: for zone of inhibition at 75 µg/mL: read-out: DIZ; procedure, shortened: as §1
Staphylococcus aureus [3] = assay: Antibacterial activity against Staphylococcus aureus at 75 ug/ml incubated for 24 hrs by agar well diffusion method; format: functional; conditions: for zone of inhibition at 75 µg/mL: read-out: DIZ; procedure, shortened: as §1
Escherichia coli [4] = assay: Antibacterial activity against Escherichia coli at 100 ug/ml incubated for 24 hrs by agar well diffusion method; format: functional; conditions: for zone of inhibition at 100 µg/mL: read-out: DIZ; procedure, shortened: as §1
Klebsiella pneumoniae [5] = assay: Antibacterial activity against Klebsiella pneumoniae at 50 ug/ml incubated for 24 hrs by agar well diffusion method; format: functional; conditions: for zone of inhibition at 50 µg/mL: read-out: DIZ; procedure, shortened: as §1
Bacillus subtilis [6] = assay: Antibacterial activity against Bacillus subtilis at 75 ug/ml incubated for 24 hrs by agar well diffusion method; format: functional; conditions: for zone of inhibition at 75 µg/mL: read-out: DIZ; procedure, shortened: as §1
Staphylococcus aureus [7] = assay: Antibacterial activity against Staphylococcus aureus incubated for 24 hrs by microdilution method; format: functional
Klebsiella pneumoniae [8] = assay: Antibacterial activity against Klebsiella pneumoniae at 100 ug/ml incubated for 24 hrs by agar well diffusion method; format: functional; conditions: for zone of inhibition at 100 µg/mL: read-out: DIZ; procedure, shortened: as §1
Klebsiella pneumoniae [9] = assay: Antibacterial activity against Klebsiella pneumoniae at 75 ug/ml incubated for 24 hrs by agar well diffusion method; format: functional; conditions: for zone of inhibition at 75 µg/mL: read-out: DIZ; procedure, shortened: as §1
Staphylococcus aureus [10] = assay: Antibacterial activity against Staphylococcus aureus at 100 ug/ml incubated for 24 hrs by agar well diffusion method; format: functional; conditions: for zone of inhibition at 100 µg/mL: read-out: DIZ; procedure, shortened: as §1
Escherichia coli [11] = assay: Antibacterial activity against Escherichia coli at 25 ug/ml incubated for 24 hrs by agar well diffusion method; format: functional; conditions: for zone of inhibition at 25 µg/mL: read-out: DIZ; procedure, shortened: as §1
Klebsiella pneumoniae [12] = assay: Antibacterial activity against Klebsiella pneumoniae at 25 ug/ml incubated for 24 hrs by agar well diffusion method; format: functional; conditions: for zone of inhibition at 25 µg/mL: read-out: DIZ; procedure, shortened: as §1
Bacillus subtilis [13] = assay: Antibacterial activity against Bacillus subtilis at 100 ug/ml incubated for 24 hrs by agar well diffusion method; format: functional; conditions: for zone of inhibition at 100 µg/mL: read-out: DIZ; procedure, shortened: as §1
Bacillus subtilis [14] = assay: Antibacterial activity against Bacillus subtilis incubated for 24 hrs by microdilution method; format: functional
Staphylococcus aureus [15] = assay: Antibacterial activity against Staphylococcus aureus at 25 ug/ml incubated for 24 hrs by agar well diffusion method; format: functional; conditions: for zone of inhibition at 25 µg/mL: read-out: DIZ; procedure, shortened: as §1
Escherichia coli [16] = assay: Antibacterial activity against Escherichia coli at 50 ug/ml incubated for 24 hrs by agar well diffusion method; format: functional; conditions: for zone of inhibition at 50 µg/mL: read-out: DIZ; procedure, shortened: as §1
Klebsiella pneumoniae [17] = assay: Antibacterial activity against Klebsiella pneumoniae incubated for 24 hrs by microdilution method; format: functional
Bacillus subtilis [18] = assay: Antibacterial activity against Bacillus subtilis at 25 ug/ml incubated for 24 hrs by agar well diffusion method; format: functional; conditions: for zone of inhibition at 25 µg/mL: read-out: DIZ; procedure, shortened: as §1
Escherichia coli [19] = assay: Antibacterial activity against Escherichia coli incubated for 24 hrs by microdilution method; format: functional
Staphylococcus aureus [20] = assay: Antibacterial activity against Staphylococcus aureus at 50 ug/ml incubated for 24 hrs by agar well diffusion method; format: functional; conditions: for zone of inhibition at 50 µg/mL: read-out: DIZ; procedure, shortened: as §1
Aspergillus niger [21] = assay: Antifungal activity against Aspergillus niger at 25 ug/ml incubated for 48 hrs by agar well diffusion method; format: functional; conditions: read-out: DIZ
Procedure, shortened: (§2)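 Compounds dissolved in DMSO at 5 mg mL⁻¹ and 5–20 µL added to 6 mm wells, giving 25, 50, 75, 100 µg per well. Bavistin was the positive control and DMSO the negative control. Plates incubated at 28 °C for 48 h, then inhibition zone diameter (mm) measured. Values are means of three determinations.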

Fusarium oxysporum [22] = assay: Antifungal activity against Fusarium oxysporum at 25 ug/ml incubated for 48 hrs by agar well diffusion method; format: functional; procedure, shortened: as §2
Candida albicans [23] = assay: Antifungal activity against Candida albicans at 25 ug/ml incubated for 48 hrs by agar well diffusion method; format: functional; conditions: read-out: DIZ; procedure, shortened: as §2
Candida albicans [24] = assay: Antifungal activity against Candida albicans at 100 ug/ml incubated for 48 hrs by agar well diffusion method; format: functional; conditions: read-out: DIZ; procedure, shortened: as §2
Fusarium oxysporum [25] = assay: Antifungal activity against Fusarium oxysporum at 75 ug/ml incubated for 48 hrs by agar well diffusion method; format: functional; procedure, shortened: as §2
Candida albicans [26] = assay: Antifungal activity against Candida albicans at 50 ug/ml incubated for 48 hrs by agar well diffusion method; format: functional; conditions: read-out: DIZ; procedure, shortened: as §2
Erythrocyte = assay: Anti-inflammatory activity in human RBC assessed as inhibition of hypotonic solution-induced hemolysis after 10 mins by spectrophotometric method; format: functional, cell-based
Procedure, shortened: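 Human blood (heparinized) washed with 0.9% saline, packed cells made into a 40% v/v stock in isotonic phosphate buffer (154 mM NaCl, 10 mM sodium phosphate, pH 7.4). Stock RBC mixed with hypotonic buffer (50 mM NaCl, 10 mM phosphate, pH 7.4) plus sample at 20–100 µg mL⁻¹.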

Fusarium oxysporum [27] = assay: Antifungal activity against Fusarium oxysporum at 50 ug/ml incubated for 48 hrs by agar well diffusion method; format: functional; procedure, shortened: as §2
Aspergillus niger [28] = assay: Antifungal activity against Aspergillus niger at 100 ug/ml incubated for 48 hrs by agar well diffusion method; format: functional; conditions: read-out: DIZ; procedure, shortened: as §2
Aspergillus niger [29] = assay: Antifungal activity against Aspergillus niger at 50 ug/ml incubated for 48 hrs by agar well diffusion method; format: functional; conditions: read-out: DIZ; procedure, shortened: as §2
Candida albicans [30] = assay: Antifungal activity against Candida albicans at 75 ug/ml incubated for 48 hrs by agar well diffusion method; format: functional; conditions: read-out: DIZ; procedure, shortened: as §2
Fusarium oxysporum [31] = assay: Antifungal activity against Fusarium oxysporum at 100 ug/ml incubated for 48 hrs by agar well diffusion method; format: functional; procedure, shortened: as §2
Aspergillus niger [32] = assay: Antifungal activity against Aspergillus niger at 75 ug/ml incubated for 48 hrs by agar well diffusion method; format: functional; conditions: read-out: DIZ; procedure, shortened: as §2

| Compound | zone of inhibition at 50 µg/mL (Bacillus subtilis [1]) [mm] | zone of inhibition at 25 µg/mL (Aspergillus niger [21]) [mm] | zone of inhibition at 75 µg/mL (Escherichia coli [2]) [mm] | zone of inhibition at 75 µg/mL (Staphylococcus aureus [3]) [mm] | zone of inhibition at 100 µg/mL (Escherichia coli [4]) [mm] | zone of inhibition at 50 µg/mL (Klebsiella pneumoniae [5]) [mm] | zone of inhibition at 25 µg/mL (Candida albicans [23]) [mm] | zone of inhibition at 75 µg/mL (Bacillus subtilis [6]) [mm] | zone of inhibition at 100 µg/mL (Klebsiella pneumoniae [8]) [mm] | zone of inhibition at 75 µg/mL (Klebsiella pneumoniae [9]) [mm] | zone of inhibition at 100 µg/mL (Candida albicans [24]) [mm] | zone of inhibition at 100 µg/mL (Staphylococcus aureus [10]) [mm] | zone of inhibition at 50 µg/mL (Candida albicans [26]) [mm] | IC50 (Erythrocyte) [µg/mL] | zone of inhibition at 25 µg/mL (Escherichia coli [11]) [mm] | zone of inhibition at 100 µg/mL (Aspergillus niger [28]) [mm] | zone of inhibition at 25 µg/mL (Klebsiella pneumoniae [12]) [mm] | zone of inhibition at 100 µg/mL (Bacillus subtilis [13]) [mm] | zone of inhibition at 25 µg/mL (Staphylococcus aureus [15]) [mm] | zone of inhibition at 50 µg/mL (Escherichia coli [16]) [mm] | also measured |
| --- | --- | --- | --- | --- | --- | --- | --- | --- | --- | --- | --- | --- | --- | --- | --- | --- | --- | --- | --- | --- | --- |
| GENTAMICIN |  |  |  |  |  |  |  |  |  |  |  |  |  |  |  |  |  |  |  |  | inhibition zone (IZ) (Bacillus subtilis [1]): 24 mm; inhibition zone (IZ) (Escherichia coli [2]): 29 mm; inhibition zone (IZ) (Staphylococcus aureus [3]): 29 mm; inhibition zone (IZ) (Escherichia coli [4]): 33 mm; inhibition zone (IZ) (Klebsiella pneumoniae [5]): 24 mm; inhibition zone (IZ) (Bacillus subtilis [6]): 28 mm; MIC (Staphylococcus aureus [7]): 26 µg/mL; inhibition zone (IZ) (Klebsiella pneumoniae [8]): 34 mm; inhibition zone (IZ) (Klebsiella pneumoniae [9]): 29 mm; inhibition zone (IZ) (Staphylococcus aureus [10]): 32 mm; inhibition zone (IZ) (Escherichia coli [11]): 18 mm; inhibition zone (IZ) (Klebsiella pneumoniae [12]): 19 mm; inhibition zone (IZ) (Bacillus subtilis [13]): 33 mm; MIC (Bacillus subtilis [14]): 28 µg/mL; inhibition zone (IZ) (Staphylococcus aureus [15]): 17 mm; inhibition zone (IZ) (Escherichia coli [16]): 24 mm; MIC (Klebsiella pneumoniae [17]): 26 µg/mL; inhibition zone (IZ) (Bacillus subtilis [18]): 21 mm; MIC (Escherichia coli [19]): 26 µg/mL; inhibition zone (IZ) (Staphylococcus aureus [20]): 21 mm |
| CC[C@H](C)[C@H](NC(=O)OC(C)(C)C)C(=O)Oc1ccc2c(=O)c3ccccc3oc2c1 | 11 | 8 | 19 | 15 | 22 | 14 | 9 | 14 | 25 | 20 | 22 | 19 | 13 | 60 (≈ 141 µM) | 8 | 20 | 7 | 19 | 4 | 12 | diameter of the inhibition zone (DIZ) (Fusarium oxysporum [22]): inactive; diameter of the inhibition zone (DIZ) (Fusarium oxysporum [25]): inactive; diameter of the inhibition zone (DIZ) (Fusarium oxysporum [27]): inactive; zone of inhibition at 50 µg/mL (Aspergillus niger [29]): 12 mm; zone of inhibition at 75 µg/mL (Candida albicans [30]): 17 mm; diameter of the inhibition zone (DIZ) (Fusarium oxysporum [31]): inactive; zone of inhibition at 25 µg/mL (Bacillus subtilis [18]): 7 mm; zone of inhibition at 75 µg/mL (Aspergillus niger [32]): 16 mm; zone of inhibition at 50 µg/mL (Staphylococcus aureus [20]): 10 mm |
| Cl.N[C@@H](CS)C(=O)Oc1ccc2c(=O)c3ccccc3oc2c1 | 26 | 19 | 34 | 35 | 39 | 23 | 17 | 31 | 37 | 30 | 40 | 39 | 26 | 30 | 19 | 37 | 15 | 34 | 20 | 28 | zone of inhibition at 25 µg/mL (Fusarium oxysporum [22]; read-out: DIZ): 20 mm; zone of inhibition at 75 µg/mL (Fusarium oxysporum [25]; read-out: DIZ): 33 mm; zone of inhibition at 50 µg/mL (Fusarium oxysporum [27]; read-out: DIZ): 28 mm; zone of inhibition at 50 µg/mL (Aspergillus niger [29]): 27 mm; zone of inhibition at 75 µg/mL (Candida albicans [30]): 35 mm; zone of inhibition at 100 µg/mL (Fusarium oxysporum [31]; read-out: DIZ): 39 mm; zone of inhibition at 25 µg/mL (Bacillus subtilis [18]): 19 mm; zone of inhibition at 75 µg/mL (Aspergillus niger [32]): 32 mm; zone of inhibition at 50 µg/mL (Staphylococcus aureus [20]): 29 mm |

Reference: ChEMBL document CHEMBL4261538, “Synthesis and molecular docking studies of xanthone attached amino acids as potential antimicrobial and anti-inflammatory agents” (Medchemcomm, 2017)
